# Assay outcomes as filed in PubChem.
# KCNK3 block: human KCNK3 channel inhibition, primary screen; O14649; 0.84% of 340,000 active; CHO-KCNK3 thallium flux, FluxOR fluorescence; hits give low values; B-score at 10 µM;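 active = B-score under library mean minus 4 SD, starting fluorescence ratio at most library mean plus 5 SD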;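 also: more negative B-score means stronger inhibition of thallium flux through KCNK3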
# KCNQ1 block: blocks the human KCNQ1 potassium channel. 1.3% of 310,000 active. P51787. B-score at 10 µM. CHO-K1 KCNQ1, FluxOR thallium flux fluorescence; hits give high values;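 active = compounds whose thallium flux B-score, printed positive for inhibition, exceeds three library SD while starting fluorescence stays within three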;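 also: channel opened by potassium depolarization with thallium stimulus after 20 min compound exposure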
# KCNK9 block: human KCNK9 channel inhibition. Q9NPC2. HEK293 KCNK9, FluxOR thallium flux fluorescence; hits give low values. B-score at 10 µM. 1.2% of 310,000 active. AID 488922;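 active = ratio B-score over 3 SD below the library mean, with starting fluorescence within 5 SD of its mean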;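 also: negative B-score means less thallium flux so channel inhibition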
# PHOSPHO1 inh: PHOSPHO1 (human) inhibition | 1.1% of 290,000 active | recombinant PHOSPHO1, absorbance phosphatase assay | AID 1565 | inhibition, % at 13.3 µM; in the data active = inhibition above about 60%
# KCNQ1 pot: human KCNQ1 channel potentiation or activation; CHO-K1 KCNQ1, thallium flux FluxOR fluorescence; hits give high values; P51787; AID 2648; 0.35% of 310,000 active; B-score at 10 µM;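 active = fluorescence ratio B-score, a plate-corrected score, at least three library SD, with initial intensity B-score within 5 SD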
#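 Material: CHO-K1 cells stably expressing KCNQ1. Medium: assay buffer for compound exposure, DMSO matched across wells. Reagent: K+/Tl+ depolarizing stimulus. Compound dosing: single-concentration screen. Times: 37 °C overnight plating, 90-min dark dye load, 20-min compound pretreatment. Technique: FluxOR Tl+ flux fluorescence.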
# hERG protect: hERG (human) protection from proarrhythmic block. 0.51% of 310,000 active. activation (rescue from dofetilide block), less the hit threshold, % at 10 µM. AID 1511. CHO-hERG, FluxOR thallium flux, dofetilide IC70 present;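 active = activation above the mean of controls blocked by dofetilide plus 5 SD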;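 also: thallium influx through hERG after potassium depolarization seen as dye fluorescence rise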
# KCNK9 inh conf: confirmation of human KCNK9 potassium channel inhibitors | inhibition, % at 10 µM | 43% of 4,900 active | shares compounds with KCNK9 block | HEK293 KCNK9 cells, FluxOR thallium flux fluorescence;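 active = thallium signal inhibited by more than 5 SD of the compound-free buffer control wells, on both duplicate plates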;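 also: 0% = assay buffer control wells without compound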
# Kir2-1 spec: tests whether KCNK9 modulators also affect mouse Kir2.1; shares compounds with KCNK9 block; Kir2.1 cells, FluxOR thallium flux fluorescence; inhibition, % at 10 µM; 4% of 4,900 active;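 active = thallium signal drop more than 5 SD beyond the mean of the no-compound control wells, seen in both duplicate plates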;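 also: signal is fluorescence rise after thallium addition divided by baseline fluorescence; plate controls were assay buffer only for no effect and full block by chlorpromazine control for full effect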
# HEK293 Tl ctr: non-induced cell nonspecific activity of KCNK9 modulators. 40% of 4,900 active. inhibition, % at 10 µM. shares compounds with KCNK9 block. non-induced KCNK9-HEK293, FluxOR thallium flux;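 active = thallium signal drop beyond 5 SD of the untreated control mean, on both duplicate plates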;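 also: plate controls were buffer only IC0 wells for no effect and SID17386958 at its maximal inhibitory level for full effect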
# The depositor's hits bear a star; i = inactive; / = no result given. Sampled rows, rich in hits. Any-hit rate of the full collection: about 4%.
SMILES,KCNK3 block,KCNQ1 block,KCNK9 block,PHOSPHO1 inh,KCNQ1 pot,hERG protect,KCNK9 inh conf,Kir2-1 spec,HEK293 Tl ctr
COc1ccc(Br)cc1C(=O)Nc1cccc(NC(=O)c2ccco2)c1,i,i,-18*,-2,i,-21,59%*,i,i
CCc1ccc(CN(C)CC(=O)Nc2ccc3c(c2)CCC3)cc1,i,i,i,-35,i,-18,i,i,i
Cc1ccc(Nc2nc(CSc3nnnn3C)cs2)cc1,i,i,i,11,i,-10,/,/,/
CCCCOc1ccccc1Cn1c(=O)oc2ccc(C)cc21,i,i,i,7,i,-17,/,/,/
C#CCOc1ccc(Cl)cc1/C=N/O,i,i,i,-11,i,-3,/,/,/
O=C(NNc1c2ccccc2nc2ccccc12)C12CC3CC(CC(C3)C1)C2,i,i,i,36,i,0,/,/,/
N#CC1=C(N)OC2=C(CCc3ccccc32)C1c1ccccc1 (configuration not stated),i,i,-8.7*,-7,i,-3,36%*,i,40%*
COCCCNC(=S)NNC(=S)Nc1ccccc1,i,i,i,-6,i,-7,/,/,/
Cc1ccc(NC(=O)Nc2cnccn2)cc1Cl,i,i,i,-23,i,-7,/,/,/
Cc1ccc2c(c1)N(C(=O)CCC(=O)Nc1ccccc1Br)CC(C)O2 (configuration not stated),i,i,i,18,i,-8,i,i,i
COc1ccc(CN(C)C(=O)c2cc(S(=O)(=O)N3CCCCCC3)ccc2OC)cc1OC,i,i,i,23,i,-6,/,/,/
O=C(CN1CCCc2ccccc21)Nc1ccccc1[N+](=O)[O-],i,i,i,12,i,-10,/,/,/
COC(=O)c1c(N)sc2c1CCN(c1ncc(C(F)(F)F)cc1Cl)C2,i,i,-9.4*,-54,i,-4,38%*,i,i
COc1cccc(NC(=O)CCCNC(=O)Cn2cnc3sc(C)c(C)c3c2=O)c1,i,i,i,30,i,-3,/,/,/
Cc1ccc(C)c(C(=O)COC(=O)C2CCN(c3ccc(C(F)(F)F)cn3)CC2)c1,i,i,i,/,i,-11,i,i,i
Cc1nc(SCC(=O)NC(C)(C#N)C2CC2)c2c(-c3cccs3)csc2n1 (configuration not stated),i,i,-11*,-3,i,-12,48%*,i,i
CCOC(=O)C1(CC2CC2)CCN(Cc2cn(C)c3ccccc23)CC1,i,i,i,10,i,-6,i,i,i
Fc1ccc(C(CCNCc2cccs2)c2ccco2)cc1 (configuration not stated),i,i,i,20,i,-3,/,/,/
CCCCn1c(N)c(N(CC)C(=O)CSCC(=O)Nc2ccc(OC)cc2)c(=O)[nH]c1=O,i,i,i,/,i,-15,/,/,/
COc1ccc(CNC(=O)C[C@H]2C(=O)N(c3ccccc3)C[C@@H]2Cc2ccccc2)cc1,i,i,-9.9*,-13,i,-5,60%*,i,i
CCN1C(=O)N[C@@H](CCc2ccccc2)[C@H](C(=O)OC)[C@H]1C,i,i,i,/,i,-2,/,/,/
COc1ccc(/C=C(\C#N)C(=O)NCCc2ccccc2)cc1OCc1ccccc1,i,i,i,-3,i,-19,i,i,i
CCCn1c(C)cc(C(=O)CSc2nc3ccccc3c(=O)n2Cc2ccco2)c1C,i,i,i,-3,i,-2,i,i,i
COc1ccc(-c2csc(NC(=O)COC(=O)c3ccco3)n2)cc1,i,i,i,8,i,-4,/,/,/
COc1ccc(OC)c(-c2csc(NC(=O)C3c4ccccc4Oc4ccccc43)n2)c1,i,i,-9.1*,-24,i,-3,36%*,i,32%*
SMILES,KCNK3 block,KCNQ1 block,KCNK9 block,PHOSPHO1 inh,KCNQ1 pot,hERG protect,KCNK9 inh conf,Kir2-1 spec,HEK293 Tl ctr
CCN(C(=O)CCN1C(=O)/C(=C/c2ccccc2)SC1=S)C1CCS(=O)(=O)C1 (configuration not stated),i,i,i,29,i,-10,/,/,/
Cc1c(N=Nc2c(-c3ccc([N+](=O)[O-])cc3)[nH]n(C(N)=S)c2=O)cccc1[N+](=O)[O-],i,/,/,-26,/,/,/,/,/
COc1ccccc1N1CCN(CCCCOc2cccc3ccccc23)CC1,i,i,i,-20,i,-31,i,i,i
Cc1ccc(C(c2nnnn2C(C)(C)C)N(Cc2ccco2)Cc2cccs2)cc1 (configuration not stated),i,i,-17*,-48,i,-8,66%*,i,30%*
Cc1ccc(S(=O)(=O)N2CCOCC2)cc1C(=O)N1CCN(c2ccc(C(F)(F)F)cn2)CC1,i,/,/,/,/,/,/,/,/
COC(=O)c1ccc(C2NC(=O)c3c(sc(C)c3C)N2)cc1 (configuration not stated),i,i,i,-15,i,-8,/,/,/
CC(C)(C)NC(=O)C1(N2C(=O)c3ccccc3C2=O)CCCC1,i,/,/,/,/,/,/,/,/
COc1ccc(C2c3ccc4ccccc4c3Oc3ncn(CCO)c(=N)c32)cc1OC (configuration not stated),i,i,i,33,i,-10,/,/,/
Cc1ccc(NC(=O)C(=O)NCC2CCCN2S(=O)(=O)c2cccs2)c(C)c1 (configuration not stated),i,i,i,/,i,-14,/,/,/
CCOc1ccccc1N(CC(=O)NC(C)(C)C)C(=O)c1ccc(CN2CCOCC2)o1,i,i,i,2,i,-7,/,/,/
Cc1onc(-c2ccccc2)c1C(=O)Nc1sc2c(c1C#N)CCC2,i,i,i,-14,i,-12,/,/,/
Clc1ccc(-c2nnc(Sc3nc4ccccc4o3)c3ccccc23)cc1,i,i,i,-8,i,-9,i,i,i
CCCn1c(C)cc(C(=O)COc2ccc(S(=O)(=O)N(CC)CC)cc2[N+](=O)[O-])c1C,i,i,i,-7,i,-2,/,/,/
CC1(c2nnc(Cc3ccccc3)o2)CC(c2ccc(F)cc2)=NO1 (configuration not stated),i,i,i,/,i,-2,/,/,/
